The source made the active and inactive calls. No cut-off for these calls is given here.
Species on record: Mus musculus
Assay: Cytotoxicity against mouse L1.2 cells at 1.5 uM
Type: toxicity, cell-based
Conditions: l1.2, 1.5 µM

SMILES | Activity
C=CCc1cc(OC)c(O[C@H](C)[C@@H](O)c2cc(OC)c(O)c(OC)c2)c(OC)c1 | Non-Toxic

What follows are compounds tested against T1, C-C chemokine receptor type 3 (Homo sapiens) (UniProt P51677) (assay: Antagonist activity at human EGFP-fused CCR3 expressed in mouse L1.2 cells assessed as inhibition of CCL11-induced chemotaxis at 1 uM measured after 1.5 hrs by PicoGreen dsDNA reagent-based assay). Conditions: not given.
T1 sequence (whole entry): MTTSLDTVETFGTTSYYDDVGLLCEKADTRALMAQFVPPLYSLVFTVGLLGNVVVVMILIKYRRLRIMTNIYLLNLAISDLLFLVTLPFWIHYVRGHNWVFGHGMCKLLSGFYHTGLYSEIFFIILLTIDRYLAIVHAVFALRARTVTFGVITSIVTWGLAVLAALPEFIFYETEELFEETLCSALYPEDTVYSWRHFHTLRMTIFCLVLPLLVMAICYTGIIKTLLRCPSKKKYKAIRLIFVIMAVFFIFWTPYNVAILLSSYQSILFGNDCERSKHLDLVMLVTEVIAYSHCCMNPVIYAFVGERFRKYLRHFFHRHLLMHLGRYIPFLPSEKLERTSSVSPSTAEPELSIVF
Type: cell-based
In short: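 Human CCR3 was stably expressed in mouse pre-B L1.2 cells by a retroviral pMX-IRES-EGFP vector, and EGFP+ cells were sorted. Test sample was at 1 μM (DMSO, 0.5% final) with 10 nM CCL11 in lower wells (phenol red-free RPMI/BSA). Cells at 8 × 10^6/mL crossed a 5 μm filter for 1.5 h at 37 °C. Migrated cells were lysed (0.1% Triton X-100) and quantified with PicoGreen. Three experiments, Dunnett's test vs control.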

SMILES | inhibition
C/C=C/c1cc(OC)c2c(c1)[C@@H](C)[C@H](c1ccc(O)c(OC)c1)O2 | Active
COc1cc([C@H]2Oc3c(OC)cc(/C=C/C=O)cc3[C@@H]2C)ccc1O | Active
C=CCc1cc(OC)c2c(c1)OCO2 | Active
C=CCc1cc(OC)c(O[C@H](C)Cc2ccc3c(c2)OCO3)c(OC)c1 | Active
C=CCc1cc(OC)c(O[C@@H](C)[C@H](OC(C)=O)c2ccc(OC)c(OC)c2)c(OC)c1 | Active
C=CCc1cc(OC)c(O[C@H](C)[C@@H](O)c2cc(OC)c(O)c(OC)c2)c(OC)c1 | Active
C/C=C/c1cc(OC)c2c(c1)[C@@H](C)[C@H](c1cc(OC)c(O)c(OC)c1)O2 | Active
COc1cc([C@H]2O[C@@H](c3ccc(O)c(OC)c3)[C@H](C)[C@@H]2C)ccc1O | Active
COc1cc([C@H]2O[C@@H](c3ccc(O)c(OC)c3)[C@@H](C)[C@@H]2C)ccc1O | Active
C=CCc1cc(OC)c(O[C@H](C)[C@@H](O)c2ccc3c(c2)OCO3)c(OC)c1 | Active

From ChEMBL document CHEMBL3865813, “Neolignans from the Arils of Myristica fragrans as Potent Antagonists of CC Chemokine Receptor 3” (J Nat Prod, 2016)
